Data published in ChEMBL document CHEMBL5303300, “EUbOPEN Chemogenomics Library - Multiplex” (2023).
“And” between values parts separate entries of the source, which are not always exact repeats. Equal entries are not always repeated.

System: HEK-293T
Assay: Multiplex assay against HEK293T
Assay type: toxicity, cell-based
Details: human, number of replicates 2
Procedure, shortened: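 Imaging took place on a CQ1 microscope at 37°C and 5% CO2 once compound had been added to live cells stained at seeding with Hoechst33342, BioTracker Green Microtubule Cytoskeleton Dye, MitoTracker Red and Annexin V Alexa Fluor 680. CellPathfinder machine-learning gating classed cells as Hoechst high-intensity objects or normal cells, classed normal cells as having healthy, pyknosed or fragmented nuclei, and classed pyknosed cells as mitotic or apoptotic. Tubulin, mitochondrial-mass and membrane-permeability phenotypes are per cents of the healthy-nucleus cells.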

[1] = 12 h, 1 µM, compound concentration 1 uM
[2] = 12 h, 10 µM, compound concentration 10 uM
[3] = 24 h, 1 µM, compound concentration 1 uM
[4] = 24 h, 10 µM, compound concentration 10 uM
[5] = 48 h, 1 µM, compound concentration 1 uM
[6] = 48 h, 10 µM, compound concentration 10 uM

## C[C@@H](OC[C@@]1(c2ccccc2)CC[C@]2(CCC(=O)N2)CN1)c1cc(C(F)(F)F)cc(C(F)(F)F)c1 [ROLAPITANT]
[1]
  Population Apoptotic (%): 57% and 49%
  Population Fragmented Nuclei (%): 6% and 4%
  Population Healthy Nuclei (%): 72% and 81%
  Population Hoechst High Intensity Objects (%): 7% and 8%
  Population Membrane Permeable-Phenotype (%): 5% and 3%
  Population Mitochondria Different-Phenotype (%): 25% and 28%
  Population Mitotic Cells (%): 42% and 50%
  Population Normal (%): 92% and 91%
  Population Pyknosed Nuclei (%): 21% and 14%
  Population Tubulin-Different-Phenotype (%): 66% and 80%
  Total Cell Count: 453 and 616
[2]
  Population Apoptotic (%): 56% and 70%
  Population Fragmented Nuclei (%): 4%
  Population Healthy Nuclei (%): 80% and 77%
  Population Hoechst High Intensity Objects (%): 11% and 6%
  Population Membrane Permeable-Phenotype (%): 4% and 2%
  Population Mitochondria Different-Phenotype (%): 35% and 40%
  Population Mitotic Cells (%): 44% and 29%
  Population Normal (%): 88% and 93%
  Population Pyknosed Nuclei (%): 15% and 17%
  Population Tubulin-Different-Phenotype (%): 81% and 86%
  Total Cell Count: 563 and 415
[3]
  Population Apoptotic (%): 63% and 53%
  Population Fragmented Nuclei (%): 8% and 6%
  Population Healthy Nuclei (%): 75% and 80%
  Population Hoechst High Intensity Objects (%): 6% and 9%
  Population Membrane Permeable-Phenotype (%): 3% and 2%
  Population Mitochondria Different-Phenotype (%): 12% and 13%
  Population Mitotic Cells (%): 36% and 46%
  Population Normal (%): 93% and 90%
  Population Pyknosed Nuclei (%): 15% and 12%
  Population Tubulin-Different-Phenotype (%): 51% and 61%
  Total Cell Count: 631 and 823
[4]
  Population Apoptotic (%): 61%
  Population Fragmented Nuclei (%): 7%
  Population Healthy Nuclei (%): 81% and 77%
  Population Hoechst High Intensity Objects (%): 12% and 9%
  Population Membrane Permeable-Phenotype (%): 3%
  Population Mitochondria Different-Phenotype (%): 21% and 27%
  Population Mitotic Cells (%): 38%
  Population Normal (%): 87% and 90%
  Population Pyknosed Nuclei (%): 11% and 15%
  Population Tubulin-Different-Phenotype (%): 70% and 69%
  Total Cell Count: 730 and 604
[5]
  Population Apoptotic (%): 35% and 28%
  Population Fragmented Nuclei (%): 12% and 11%
  Population Healthy Nuclei (%): 82% and 83%
  Population Hoechst High Intensity Objects (%): 8% and 11%
  Population Membrane Permeable-Phenotype (%): 5% and 3%
  Population Mitochondria Different-Phenotype (%): 1% and 2%
  Population Mitotic Cells (%): 64% and 71%
  Population Normal (%): 91% and 88%
  Population Pyknosed Nuclei (%): 4% and 5%
  Population Tubulin-Different-Phenotype (%): 23% and 39%
  Total Cell Count: 1671
[6]
  Population Apoptotic (%): 50% and 48%
  Population Fragmented Nuclei (%): 11% and 8%
  Population Healthy Nuclei (%): 83% and 84%
  Population Hoechst High Intensity Objects (%): 9%
  Population Membrane Permeable-Phenotype (%): 6% and 3%
  Population Mitochondria Different-Phenotype (%): 4% and 11%
  Population Mitotic Cells (%): 49% and 51%
  Population Normal (%): 90%
  Population Pyknosed Nuclei (%): 5% and 7%
  Population Tubulin-Different-Phenotype (%): 53% and 48%
  Total Cell Count: 1126 and 904
